Measured values of several laboratories.
Lines come from different studies, so protocols differ.
Target: Procathepsin L (CTSL, Homo sapiens, UniProt P07711)
Effect on: enzyme activity
Action: inhibitor

SMILES	method	endpoint	value
CN(C(=O)[C@H](Cc1ccccc1)NC(=O)[C@@H](NC(=O)OCc1ccccc1)C(C)(C)C)N(C#N)CCC(N)=O	–	Ki	52.9 nM
CC(C)C[C@H](NC(=O)[C@H]1O[C@@H]1C(=O)O)C(=O)NCCCCN=C(N)N	–	IC50	33 nM
COc1cccc2[nH]c(C(=O)N[C@@H](CC(C)C)C(=O)N[C@@H](C[C@@H]3CCNC3=O)C(=O)CO)cc12	–	IC50	146 nM
COc1cc(Nc2ncc(F)c(Nc3ccc4c(n3)NC(=O)C(C)(C)O4)n2)cc(OC)c1OC	–	IC50	6310 nM
COC(=O)c1c(C)[nH]c(C(=O)COn2nnc3ccc(S(=O)(=O)N(C)C)cc32)c1C	FRET	IC50	> 100000 nM
CC(C)(C)OC(=O)Nc1cccn([C@@H](CC2CC2)C(=O)N[C@@H](C[C@@H]2CCNC2=O)C(=O)C(=O)NCc2ccccc2)c1=O	–	IC50	291 nM
CC[C@H]1NC(=O)[C@@H]2CSC(=N2)[C@@H](Cc2ccccc2)N(C)C(=O)[C@@H]2CCCN2C(=O)[C@H](C(C)C)N(C)C(=O)[C@H](Cc2ccccc2)OC(=O)[C@H](C)[C@@H](C)NC(=O)[C@@H]([C@@H](C)O)NC(=O)[C@@H](CC(C)C)N(C)C(=O)[C@@H]2CSC1=N2	–	IC50	14000 nM
O=C(Cn1nnc2ccccc21)Nc1ccccc1N1CCc2sccc2C1	FRET	IC50	9960 nM
CC[C@H](NC(=O)OCc1ccccc1)C(=O)N[C@H](C(=O)N[C@@H](CC(C)C)C(=O)N(C)N(C#N)CCC(N)=O)C(C)(C)C	–	Ki	22.2 nM
